Laboratory results: ChEMBL document CHEMBL4706564 (Eur J Med Chem, 2020)
pIC50: −log10 of the molar value.

Assays:
[1] = cells; format: cell-based, Ebolavirus, HEK293T; conditions: Orthoebolavirus, Mayinga, HEK-293T
[2] = cells; format: cell-based, HEK293T; conditions: Vesicular stomatitis virus, HEK-293T
[3] = in vitro; conditions: human, HEK293T cells
[4] = Cytotoxicity against human HEK293T cells incubated for 48 hrs by MTT assay; format: cell-based, HEK-293T; conditions: HEK293T cells
In short: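 HEK293T cells at 10⁵ cells/ml were added to two-fold compound dilutions in 10% DMEM and incubated 48 h at 37 °C, 5% CO2. MTT (5 mg/ml stock in PBS, 1/10 volume) was added for 2 h, and formazan was dissolved in DMSO before reading optical density. Each concentration was run in triplicate. CC50 was the concentration giving 50% cell death, or halving OD versus control.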

SMILES | pIC50 [1] | pIC50 [2] | selectivity ratio [3] | CC50 at 48 h [4]
CC1(C)[C@H]2CC[C@]1(C)[C@H](OC(=O)CCN1CCN(Cc3ccccc3)CC1)C2 | 6.52 | 4.57 | 150 | 39 µM
CC1CCN(CCCCC(=O)O[C@@H]2C[C@@H]3CC[C@@]2(C)C3(C)C)CC1 | 6.70 | 4.08 | 408 | 73 µM
CCN1CCN(CCCC(=O)O[C@@H]2C[C@@H]3CC[C@@]2(C)C3(C)C)CC1 | 7.00 | 3.78 | 880 | 131 µM
CN[C@H]1CC[C@@H](c2ccc(Cl)c(Cl)c2)c2ccccc21 [SERTRALINE] |  |  |  | 408 µM
CC1(C)[C@H]2CC[C@]1(C)[C@H](OC(=O)CN1CCN(Cc3ccccc3)CC1)C2 | 5.89 | 4.40 | 44 | 59.4 µM
CC1(C)[C@@H]2CC[C@@]1(C)[C@H](OC(=O)CN1CCCCC1)C2 | 5.54 |  | 28 | 80.5 µM
CC1(C)[C@H]2CC[C@]1(C)[C@H](OC(=O)CCCN1CCCCC1)C2 | 6.52 | 4.30 | 230 | 74.8 µM
CN1CCN(CC(=O)O[C@@H]2C[C@@H]3CC[C@@]2(C)C3(C)C)CC1 | 5.17 | 3.31 | 46 | 312 µM
CC1CCN(CC(=O)O[C@@H]2C[C@@H]3CC[C@@]2(C)C3(C)C)CC1 | 5.07 | 4.46 | 8 | 71.6 µM
CC1CCN(CCCC(=O)N[C@@H]2C[C@H]3CC[C@]2(C)C3(C)C)CC1 | 5.47 | 3.85 | 41 | 142 µM
CC1(C)[C@H]2CC[C@]1(C)[C@H](OC(=O)CCCN1CCCCCC1)C2 | 6.70 |  | 250 | 62.2 µM
CCN1CCN(CCCC(=O)N[C@@H]2C[C@H]3CC[C@]2(C)C3(C)C)CC1 | 5.68 | 3.57 | 129 | 268 µM
CCOC(=O)N1CCN(CCC(=O)O[C@@H]2C[C@@H]3CC[C@@]2(C)C3(C)C)CC1 | 4.55 |  | 4 | 110 µM
CC1CCN(CC(=O)N[C@@H]2C[C@H]3CC[C@]2(C)C3(C)C)CC1 | 4.57 | 4.11 |  | 78 µM
CC1CCN(CCCC(=O)O[C@@H]2C[C@@H]3CC[C@@]2(C)C3(C)C)CC1 | 5.03 | 3.56 |  | 171 µM
CN1CCN(CCC(=O)N[C@@H]2C[C@H]3CC[C@]2(C)C3(C)C)CC1 | 5.59 | 3.31 | 187 | 486 µM
CC1(C)[C@@H]2CC[C@@]1(C)[C@H](NC(=O)CCN1CCOCC1)C2 | 4.66 | 3.51 |  | 312 µM
CC1(C)[C@H]2CC[C@]1(C)[C@H](OC(=O)CN1CCN(CCN)CC1)C2 | 5.66 | 4.62 | 114 | 247 µM
CC1(C)[C@@H]2CC[C@@]1(C)[C@H](NC(=O)CN1CCOCC1)C2 | 5.24 | 3.08 | 147 | 838 µM
CC1(C)[C@H]2CC[C@]1(C)[C@H](OC(=O)CCCCN1CCCCC1)C2 | 6.22 | 3.98 | 162 | 101 µM
CC1(C)[C@H]2CC[C@]1(C)[C@H](OC(=O)CCCN1CCN(Cc3ccccc3)CC1)C2 | 6.52 | 4.59 | 100 | 30.1 µM
CN(C)CCCC(=O)O[C@@H]1C[C@@H]2CC[C@@]1(C)C2(C)C | 5.82 |  | 67 | 101 µM

SMILES | pIC50 [1] | pIC50 [2] | selectivity ratio [3] | CC50 at 48 h [4]
CCN(CC)CC(=O)O[C@@H]1C[C@@H]2CC[C@@]1(C)C2(C)C | 5.25 | 3.25 | 61 | 344 µM
CC1(C)[C@H]2CC[C@]1(C)[C@@H](OC(=O)CN1CCCCC1)C2 | 5.44 |  | 25 | 89.5 µM
CC1(C)[C@H]2CC[C@]1(C)[C@H](OC(=O)CCCN1CCOCC1)C2 | 5.19 | 3.54 | 33 | 210 µM
CN(C)CCC(=O)O[C@@H]1C[C@@H]2CC[C@@]1(C)C2(C)C | 4.52 |  | 17 | 505 µM
CC1CCN(CC(=O)O[C@@H]2C[C@H]3CC[C@]2(C)C3(C)C)CC1 | 5.51 |  | 11 | 34.1 µM
CCN1CCN(CCC(=O)N[C@@H]2C[C@H]3CC[C@]2(C)C3(C)C)CC1 | 6.22 | 3.25 | 908 | 565 µM
CN1CCN(CCCC(=O)O[C@@H]2C[C@@H]3CC[C@@]2(C)C3(C)C)CC1 | 6.22 | 4.01 |  | 99.2 µM
CC1CCN(CCC(=O)N[C@@H]2C[C@H]3CC[C@]2(C)C3(C)C)CC1 | 5.59 | 4.03 | 36 | 93.6 µM
CC1(C)[C@H]2CC[C@]1(C)[C@H](OC(=O)CCN1CCN(CCO)CC1)C2 | 5.74 | 3.59 | 153 | 272 µM
CCOC(=O)N1CCN(CC(=O)O[C@@H]2C[C@@H]3CC[C@@]2(C)C3(C)C)CC1 | 4.70 | 3.95 | 11 | 227 µM
CC1(C)[C@H]2CC[C@]1(C)[C@H](OC(=O)CN1CCOCC1)C2 | 4.60 | 3.54 | 13 | 327 µM
CN1CCN(CCCC(=O)N[C@@H]2C[C@H]3CC[C@]2(C)C3(C)C)CC1 | 5.60 | 3.32 | 191 | 475 µM
CCN(CC)CCC(=O)O[C@@H]1C[C@@H]2CC[C@@]1(C)C2(C)C | 4.91 | 3.39 | 26 | 327 µM
CC1(C)[C@@H]2CC[C@@]1(C)[C@H](NC(=O)CCCN1CCOCC1)C2 | 5.03 | 3.76 | 18 | 172 µM
CCN1CCN(CC(=O)N[C@@H]2C[C@H]3CC[C@]2(C)C3(C)C)CC1 | 5.07 | 3.18 | 78 | 660 µM
CC1(C)[C@H]2CC[C@]1(C)[C@H](OC(=O)CN1CCN(CCO)CC1)C2 | 4.86 | 3.40 | 21 | 296 µM
CC1(C)[C@H]2CC[C@]1(C)[C@H](OC(=O)CCCN1CCN(CCN)CC1)C2 | 6.22 | 4.30 | 125 | 71.1 µM
CC1(C)[C@H]2CC[C@]1(C)[C@H](OC(=O)CCCN1CCN(CCO)CC1)C2 | 6.52 | 3.72 | 658 | 224 µM
CN(C)CC(=O)O[C@@H]1C[C@@H]2CC[C@@]1(C)C2(C)C | 3.60 | 3.28 | 2 | 389 µM
CC1CCN(CC(=O)O[C@H]2C[C@@H]3CC[C@@]2(C)C3(C)C)CC1 | 5.36 |  | 8 | 34.1 µM
CC1(C)[C@H]2CC[C@]1(C)[C@H](OC(=O)CN1CCCCCC1)C2 | 6.00 |  | 70 | 71.6 µM
